Experimental data from ChEMBL document CHEMBL1144710, “epigenetic multiple ligands: mixed histone/protein methyltransferase, acetyltransferase, and class III deacetylase (sirtuin) inhibitors” (J Med Chem, 2008).
Activity calls are given as the source filed them. Unless noted, the calls are words filed in the database; no cut-off is given here.

Columns and labels:
U-937 [1] = assay: Inhibition of histone H3R17 methylation in human U937 cells at 50 uM after 24 hrs; type: functional, cell-based
Procedure, shortened: (§1)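 U937 cells treated at 50 µM for 24 h. Histones extracted with Triton buffer, then 0.2 M HCl overnight at 4 °C. 3–10 µg run on 15% SDS-PAGE and immunoblotted with anti-monomethyl-H3K4, monomethyl-H4R3 or dimethyl-H3R17 (1:500, overnight 4 °C), ECL detection. Loading controls: total H4 (H3K4), Ponceau Red (Arg marks).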

[2] = molecular target: T1, Histone-arginine methyltransferase CARM1 (Homo sapiens) (UniProt Q86X55); assay: Inhibition of human recombinant CARM1 assessed as poly(A) binding protein 1 methylation at 100 uM
T1 sequence (whole entry): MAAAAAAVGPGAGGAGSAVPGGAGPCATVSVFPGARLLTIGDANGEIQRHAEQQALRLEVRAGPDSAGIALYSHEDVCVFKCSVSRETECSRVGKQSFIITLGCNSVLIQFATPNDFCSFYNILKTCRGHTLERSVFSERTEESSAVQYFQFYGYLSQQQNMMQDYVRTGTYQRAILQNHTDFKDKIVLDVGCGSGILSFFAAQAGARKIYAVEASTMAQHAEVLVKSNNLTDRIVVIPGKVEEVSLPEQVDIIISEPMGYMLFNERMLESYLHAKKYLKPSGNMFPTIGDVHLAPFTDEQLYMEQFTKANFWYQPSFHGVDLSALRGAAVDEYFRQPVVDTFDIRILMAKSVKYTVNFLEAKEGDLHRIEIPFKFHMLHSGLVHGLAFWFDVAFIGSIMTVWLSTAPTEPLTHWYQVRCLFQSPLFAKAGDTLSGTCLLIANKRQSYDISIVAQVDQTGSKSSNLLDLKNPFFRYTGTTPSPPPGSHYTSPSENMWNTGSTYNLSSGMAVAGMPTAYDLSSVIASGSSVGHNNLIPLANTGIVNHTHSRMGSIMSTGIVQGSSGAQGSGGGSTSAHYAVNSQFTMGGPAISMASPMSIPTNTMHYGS
Procedure, shortened: (§2)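 Recombinant enzymes (0.2 µg) with substrate (0.5 µg: Npl3p for PRMT1, PABP1 for CARM1, histone H3 for SET7), 0.5 µM [3H]AdoMet and 100 µM compound in PBS pH 7.4 with 3.3% v/v DMSO, 90 min at 30 °C. Products separated by 10% SDS-PAGE, transferred to PVDF, detected by fluorography on film overnight.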

[3] = molecular target: T2, Histone-lysine N-methyltransferase SETD7 (Homo sapiens) (UniProt Q8WTS6); assay: Inhibition of human recombinant SET7 assessed as histone H3 protein methylation at 100 uM; procedure, shortened: as §2
T2 sequence (whole entry): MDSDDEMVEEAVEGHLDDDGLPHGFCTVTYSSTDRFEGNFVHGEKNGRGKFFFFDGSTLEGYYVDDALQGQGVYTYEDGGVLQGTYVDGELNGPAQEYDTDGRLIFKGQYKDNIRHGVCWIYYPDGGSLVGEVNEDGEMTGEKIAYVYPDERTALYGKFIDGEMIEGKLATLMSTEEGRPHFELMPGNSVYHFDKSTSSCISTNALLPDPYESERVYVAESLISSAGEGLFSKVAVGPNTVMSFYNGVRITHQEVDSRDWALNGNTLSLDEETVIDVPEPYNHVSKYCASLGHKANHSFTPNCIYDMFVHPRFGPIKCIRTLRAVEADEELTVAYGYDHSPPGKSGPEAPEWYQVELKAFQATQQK

U-937 [4] = assay: Inhibition of histone H4R3 methylation in human U937 cells at 50 uM after 24 hrs; type: functional, cell-based; procedure, shortened: as §1
U-937 [5] = assay: Inhibition of histone H3K4 methylation in human U937 cells at 50 uM after 24 hrs; type: functional, cell-based; procedure, shortened: as §1
[6] = molecular target: RmtA (Emericella nidulans) (UniProt Q5VLE3); assay: Inhibition of Aspergillus nidulans RmtA at 89.4 uM
[7] = molecular target: Protein arginine N-methyltransferase 1 (Homo sapiens) (UniProt Q99873); assay: Inhibition of human recombinant PRMT1 assessed as nuclear ribonucleoprotein Npl3p methylation at 100 uM; procedure, shortened: as §2
U-937 [8] = assay: Induction of granulocytic differentiation in human U937 cells assessed as CD11c expression at 5 uM after 30 hrs; type: functional
Procedure, shortened: (§3)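 U937 cells treated for 30 h, then stained with PE-conjugated CD11c (PE mouse IgG1 as control) for 30 min at 4 °C in the dark and resuspended in PBS with PI (0.25 µg/mL). Read-out is percent CD11c-positive/PI-negative cells, with dead PI-positive cells excluded. Coloured compounds limited the top dose to 5 µM or lower.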

[9] = molecular target: Protein arginine N-methyltransferase 1 (Homo sapiens) (UniProt Q99873); assay: Inhibition of human recombinant PRMT1 assessed as histone H4 methylation at 50 uM
U-937 [10] = assay: Inhibition of human p300/CBP in U937 cells at 50 uM assessed as histone H3 acetylation; type: cell-based
Procedure, shortened: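 Source was U937 nuclear extract (10 µg per assay) as p300/CBP HAT, with histone H3 substrate and compound at 50 µM or DMSO control for 90 min. Acetyl-H3 detected by indirect ELISA, quantified against acetylated H3 peptide standard curves, […].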

U-937 [11] = assay: Induction of apoptosis in human U937 cells at 25 uM after 30 hrs; type: functional
Procedure, shortened: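 Apoptosis read as caspase 3 activation by FACS, in U937 cells (RPMI, 10% fetal calf serum, 200000 cells/mL) exposed to 25 µM for 30 h.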

RmtA = RmtA (Emericella nidulans, UniProt Q5VLE3); assay: Inhibition of Aspergillus nidulans RmtA
Procedure, shortened: (§4)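 Enzyme was GST-RmtA fusion expressed in E. coli BL21 and glutathione-affinity purified (500 ng), preincubated with compound for 15 min at room temperature. Then 20 µg chicken erythrocyte core histones and 0.55 µCi [3H]AdoMet were added, 30 min at 30 °C. Stopped with 25% TCA, filtered, counted by liquid scintillation.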

[12] = molecular target: T3, NAD-dependent protein deacetylase sirtuin-2 (Homo sapiens) (UniProt Q8IXJ6); assay: Inhibition of human SIRT2 at 25 uM
T3 sequence (whole entry): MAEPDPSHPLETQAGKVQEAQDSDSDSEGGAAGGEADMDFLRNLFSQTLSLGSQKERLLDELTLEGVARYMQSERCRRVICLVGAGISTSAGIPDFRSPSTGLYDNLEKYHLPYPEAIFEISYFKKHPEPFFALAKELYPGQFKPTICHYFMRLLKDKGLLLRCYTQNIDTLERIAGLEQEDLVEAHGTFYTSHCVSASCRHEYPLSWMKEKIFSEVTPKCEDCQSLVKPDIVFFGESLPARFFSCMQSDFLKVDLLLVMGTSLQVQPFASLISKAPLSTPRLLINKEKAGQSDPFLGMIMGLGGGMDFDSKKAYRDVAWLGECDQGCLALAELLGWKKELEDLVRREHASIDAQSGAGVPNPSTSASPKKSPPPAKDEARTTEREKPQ
Procedure, shortened: (§5)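 Fluorescent two-stage assay. SIRT1 (1 U/well) or SIRT2 (5 U/well) with Fluor de Lys-SIRT1/2 substrate, NAD+ and compound at 25 µM, 37 °C for 2 h. Developer II containing nicotinamide then stopped the reaction and generated signal, read at ex 360/em 460 nm.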

[13] = molecular target: T4, NAD-dependent protein deacetylase sirtuin-1 (Homo sapiens) (UniProt Q96EB6); assay: Inhibition of human SIRT1 at 25 uM; procedure, shortened: as §5
T4 sequence (whole entry): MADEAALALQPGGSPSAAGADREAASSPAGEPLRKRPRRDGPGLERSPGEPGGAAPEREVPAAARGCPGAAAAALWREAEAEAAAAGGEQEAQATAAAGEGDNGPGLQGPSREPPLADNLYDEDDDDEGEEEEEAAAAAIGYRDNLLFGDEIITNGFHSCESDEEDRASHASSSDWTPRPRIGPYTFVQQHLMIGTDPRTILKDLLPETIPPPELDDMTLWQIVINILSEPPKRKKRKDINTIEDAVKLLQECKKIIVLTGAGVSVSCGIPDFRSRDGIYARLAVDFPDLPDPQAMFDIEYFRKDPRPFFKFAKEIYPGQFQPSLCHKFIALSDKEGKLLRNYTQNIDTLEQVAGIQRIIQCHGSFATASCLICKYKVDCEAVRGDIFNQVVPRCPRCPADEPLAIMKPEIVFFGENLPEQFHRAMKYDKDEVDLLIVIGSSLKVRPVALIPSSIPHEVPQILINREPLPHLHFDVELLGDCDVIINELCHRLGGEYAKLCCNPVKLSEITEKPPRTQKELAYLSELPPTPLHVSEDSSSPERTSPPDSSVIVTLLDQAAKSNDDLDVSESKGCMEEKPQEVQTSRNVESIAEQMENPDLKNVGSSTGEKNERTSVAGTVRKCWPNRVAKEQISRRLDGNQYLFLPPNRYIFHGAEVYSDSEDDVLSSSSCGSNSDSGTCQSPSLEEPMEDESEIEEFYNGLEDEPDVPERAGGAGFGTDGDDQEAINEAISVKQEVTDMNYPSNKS

U-937 [14] = assay: Cell cycle arrest in human U937 cells assessed as accumulation at G2 phase at 25 uM after 30 hrs; type: functional, cell-based
Procedure, shortened: (§6)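 U937 cells in RPMI with 10% fetal calf serum, HEPES and glutamine, kept at 200000 cells/mL; treated at 25 µM for 30 h, then the distribution across cell cycle phases was analysed.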

[15] = molecular target: RmtA (Emericella nidulans) (UniProt Q5VLE3); assay: Inhibition of Aspergillus nidulans RmtA at 88.5 uM; procedure, shortened: as §4
[16] = molecular target: RmtA (Emericella nidulans) (UniProt Q5VLE3); assay: Inhibition of Aspergillus nidulans RmtA at 84.6 uM; procedure, shortened: as §4
[17] = molecular target: RmtA (Emericella nidulans) (UniProt Q5VLE3); assay: Inhibition of Aspergillus nidulans RmtA at 70.4 uM; procedure, shortened: as §4
[18] = molecular target: RmtA (Emericella nidulans) (UniProt Q5VLE3); assay: Inhibition of Aspergillus nidulans RmtA at 91.8 uM; procedure, shortened: as §4
U-937 [19] = assay: Cell cycle arrest in human U937 cells assessed as accumulation at S/G2 phase at 25 uM after 30 hrs; type: functional, cell-based; procedure, shortened: as §6
U-937 [20] = assay: Induction of granulocytic differentiation in human U937 cells assessed as CD11c expression at 0.5 uM after 30 hrs; type: functional; procedure, shortened: as §3
[21] = molecular target: RmtA (Emericella nidulans) (UniProt Q5VLE3); assay: Inhibition of Aspergillus nidulans RmtA at 90 uM
[22] = molecular target: RmtA (Emericella nidulans) (UniProt Q5VLE3); assay: Inhibition of Aspergillus nidulans RmtA at 77 uM
U-937 [23] = assay: Induction of granulocytic differentiation in human U937 cells assessed as CD11c expression at 1 uM after 30 hrs; type: functional; procedure, shortened: as §3
U-937 [24] = assay: Induction of cell cycle arrest in human U937 cells at 25 uM after 30 hrs; type: functional, cell-based; procedure, shortened: as §6

Sequence of RmtA (Emericella nidulans) (Q5VLE3 as listed by the source): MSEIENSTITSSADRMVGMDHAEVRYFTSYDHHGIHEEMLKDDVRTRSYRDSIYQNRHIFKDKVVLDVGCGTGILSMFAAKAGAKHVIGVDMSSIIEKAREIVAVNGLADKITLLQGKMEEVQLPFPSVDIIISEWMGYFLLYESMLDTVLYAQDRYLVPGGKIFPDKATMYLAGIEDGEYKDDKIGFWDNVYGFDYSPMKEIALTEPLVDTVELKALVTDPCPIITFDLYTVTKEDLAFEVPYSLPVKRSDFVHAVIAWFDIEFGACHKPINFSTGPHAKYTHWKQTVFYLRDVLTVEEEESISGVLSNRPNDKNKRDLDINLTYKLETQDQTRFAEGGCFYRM
Sequence of RmtA (Q5VLE3 whole entry, the tested form may be a part): as the sequence (Q5VLE3 as listed by the source) above
Sequence of Protein arginine N-methyltransferase 1 (Homo sapiens) (Q99873 whole entry, looked up): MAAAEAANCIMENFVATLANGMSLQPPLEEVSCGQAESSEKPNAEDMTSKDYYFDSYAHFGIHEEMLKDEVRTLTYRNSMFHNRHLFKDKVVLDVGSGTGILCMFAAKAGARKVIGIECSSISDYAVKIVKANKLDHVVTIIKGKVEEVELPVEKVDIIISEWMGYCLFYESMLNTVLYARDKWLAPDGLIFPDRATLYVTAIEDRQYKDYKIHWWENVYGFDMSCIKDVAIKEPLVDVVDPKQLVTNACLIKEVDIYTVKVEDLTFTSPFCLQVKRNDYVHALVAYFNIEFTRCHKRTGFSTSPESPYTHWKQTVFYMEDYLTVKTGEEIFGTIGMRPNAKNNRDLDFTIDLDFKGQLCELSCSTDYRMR

Structure (SMILES) | Activity (U-937 [1]) | Activity [2] | Activity [3] | Activity (U-937 [4]) | Activity (U-937 [5]) | Activity [7] | inhibition [9] | inhibition (U-937 [10]) | Activity (U-937 [11]) | IC50 (RmtA) | inhibition [12] | inhibition [13] | other results
O=C1/C(=C/c2ccc(O)c(Br)c2)CCCC/C1=C\c1ccc(O)c(Br)c1 | Active | Active | inactive | Active | Active | inactive |  |  |  |  |  |  | inhibition [6]: 0%
CN1C/C(=C\c2cc(Br)c(O)c(Br)c2)C(=O)/C(=C/c2cc(Br)c(O)c(Br)c2)C1 | Active | Active | Active | Active | Active | Active | 73% | 87% | 1% | 39 µM | 64% | 63% | Activity (U-937 [8]): 53.2%; Activity (U-937 [14]): Active
O=C1/C(=C/c2ccc(O)c(Br)c2)CSC/C1=C\c1ccc(O)c(Br)c1 | Active | Active | inactive | Active | Active | inactive |  |  |  |  |  |  | inhibition [15]: 0%
CN1C2CCC1/C(=C\c1ccc(O)c(Br)c1)C(=O)/C2=C/c1ccc(O)c(Br)c1 | Active |  |  | Active | Active |  |  |  |  |  |  |  | inhibition [16]: 0%
O=C(Nc1cc(Br)c(O)c(Br)c1)c1ccc(C(=O)Nc2cc(Br)c(O)c(Br)c2)cc1 | Active |  |  | Active |  |  |  |  |  |  |  |  | inhibition [17]: 0%
CC(C)(C(=O)/C=C/c1ccc(O)c(Br)c1)C(=O)/C=C/c1ccc(O)c(Br)c1 | Active |  |  | Active |  |  |  |  |  |  |  |  | inhibition [18]: 0%
O=C1/C(=C/c2cc(Br)c(O)c(Br)c2)CSC/C1=C\c1cc(Br)c(O)c(Br)c1 | Active | Active | Active | Active | Active | Active | 73% | 69% | 40.7% | 45 µM | 59% | 54% | Activity (U-937 [8]): 9.1%; Activity (U-937 [19]): Active
O=C(/C=C/c1cc(Br)c(O)c(Br)c1)/C=C/c1cc(Br)c(O)c(Br)c1 | Active | Active | Active | Active | Active |  | 76% | 100% | 1.1% | 69 µM | 100% | 61% | Activity (U-937 [8]): 95.2%; Activity (U-937 [20]): 77%; Activity (U-937 [14]): Active
O=C(c1cc(Br)c(O)c(Br)c1)c1cc(Br)c(O)c(Br)c1 | Active |  |  | Active | Active |  |  |  |  |  |  |  | inhibition [21]: 0%
O=C1/C(=C/c2ccc(O)c(Br)c2)CN(Cc2ccccc2)C/C1=C\c1ccc(O)c(Br)c1 | Active | Active | inactive | Active | Active | inactive |  |  |  |  |  |  | inhibition [22]: 0%
O=C1OC2(c3ccccc31)c1cc(Br)c(O)c(Br)c1Oc1c2cc(Br)c(O)c1Br [EOSIN] | Active | Active | Active | Active |  | Active | 96% | 20% | 0.5% | 18 µM | 31% | 33% | Activity (U-937 [23]): 5.7%; Activity (U-937 [24]): inactive
